According to ChEMBL document CHEMBL3085747, “Synthesis and biological evaluation of substituted 1,2,3-benzotriazines and pyrido[3,2-d]-1,2,3-triazines as inhibitors of vascular endothelial growth factor receptor-2” (2013):

Tests used:
[1] = Growth inhibition of HMVEC after 4 days by MTT assay; format: functional; settings: Homo sapiens, 96 h
How it was run: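 Human microvascular endothelial cells were grown in DMEM with 4 mM L-glutamine, 4.50 g/L glucose and 10% heat-inactivated FBS. Cells were seeded at 2 × 10³/well for 24 h, then exposed to a range of compound concentrations for 4 days at 37 °C. MTT (2 mg/mL) was added, cells were dissolved in DMSO, and A570 was read. Growth inhibition is relative to untreated cells. GI50 is the mean of three independent experiments.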

[2] = Ratio of PTK787 GI50 to compound GI50 for HMVEC after 4 days by MTT assay; format: functional, Homo sapiens

| Structure (SMILES) | GI50 [1] [µM] | RatioGI50 [2] |
| --- | --- | --- |
| CCOc1cc2nnnc(Nc3ccc(Br)c(F)c3)c2cc1OC | 73.3 |  |
| CCOc1cc2nnnc(Nc3cccc(C(F)(F)F)c3)c2cc1OC | > 80 |  |
| CCOc1cc2nnnc(Nc3ccc(C(F)(F)F)cc3)c2cc1OC | > 80 |  |
| CCOc1cc2nnnc(Nc3cccc(OC(F)(F)F)c3)c2cc1OC | 23.3 |  |
| CCOc1cc2nnnc(Nc3ccc(OC(F)(F)F)cc3)c2cc1OC | > 80 |  |
| CCOc1cc2nnnc(Nc3cccc(Cl)c3)c2cc1OC | 60 |  |
| CCOc1cc2nnnc(Nc3ccc(F)c(C(F)(F)F)c3)c2cc1OC | 31.7 |  |
| CCOc1cc2nnnc(Nc3ccccc3F)c2cc1OC | > 80 |  |
| CCOc1cc2nnnc(Nc3cccc(Br)c3)c2cc1OC | 39.8 |  |
| CCCCOc1cc2nnnc(Nc3ccc(Br)c(F)c3)c2cc1OC | > 80 |  |
| CCCCOc1cc2nnnc(Nc3ccc(Cl)c(Cl)c3)c2cc1OC | 15.5 |  |
| CCCCOc1cc2nnnc(Nc3ccc(C(F)(F)F)cc3)c2cc1OC | > 80 |  |
| CCCCOc1cc2nnnc(Nc3ccc(OC(F)(F)F)cc3)c2cc1OC | 30 |  |
| CCCCOc1cc2nnnc(Nc3ccc(F)c(C(F)(F)F)c3)c2cc1OC | 16.1 |  |
| CCCCOc1cc2nnnc(Nc3ccccc3F)c2cc1OC | > 80 |  |
| CCCCOc1cc2nnnc(Nc3cccc(Br)c3)c2cc1OC | 16.8 |  |
| CCCCOc1cc2nnnc(Nc3ccc(F)cc3)c2cc1OC | > 80 |  |
| CCCCOc1cc2nnnc(Nc3ccc(C)cc3)c2cc1OC | > 80 |  |
| CCCCCOc1cc2nnnc(Nc3ccc(Cl)cc3)c2cc1OC | 25.3 |  |

| Structure (SMILES) | GI50 [1] [µM] | RatioGI50 [2] |
| --- | --- | --- |
| CCCCCOc1cc2nnnc(Nc3ccc(Br)c(F)c3)c2cc1OC | > 80 |  |
| CCCCCOc1cc2nnnc(Nc3cc(F)cc(F)c3)c2cc1OC | 27.9 |  |
| CCCCCOc1cc2nnnc(Nc3cccc(OC(F)(F)F)c3)c2cc1OC | 42.6 |  |
| CCCCCOc1cc2nnnc(Nc3ccc(OC(F)(F)F)cc3)c2cc1OC | 38 |  |
| CCCCCOc1cc2nnnc(Nc3ccc(F)cc3)c2cc1OC | > 80 |  |
| COc1cc2c(Nc3ccc(C(F)(F)F)cc3)nnnc2cc1OCCCCl | 44.4 |  |
| COc1cc2c(Nc3ccc(C)cc3)nnnc2cc1OCCCCl | 17.1 |  |
| COc1cc2c(Nc3ccc(F)c(Cl)c3)nnnc2cc1OCCCCl | 7.98 | 4 |
| Clc1ccc(Nc2nnnc3ccc(Cl)nc23)cc1 | 10.5 |  |
| Fc1cc(Nc2nnnc3ccc(Cl)nc23)ccc1Br | 9.56 |  |
| Clc1cc(Cl)cc(Nc2nnnc3ccc(Cl)nc23)c1 | 7.93 |  |
| FC(F)(F)c1cccc(Nc2nnnc3ccc(Cl)nc23)c1 | 5.25 |  |
| FC(F)(F)c1ccc(Nc2nnnc3ccc(Cl)nc23)cc1 | 8.06 |  |
| FC(F)(F)Oc1cccc(Nc2nnnc3ccc(Cl)nc23)c1 | 4.28 |  |
| FC(F)(F)Oc1ccc(Nc2nnnc3ccc(Cl)nc23)cc1 | 11.5 |  |
| Fc1ccc(Nc2nnnc3ccc(Cl)nc23)cc1C(F)(F)F | 10.8 |  |
| Fc1ccccc1Nc1nnnc2ccc(Cl)nc12 | 10.8 |  |
| Clc1ccc2nnnc(Nc3cccc(Br)c3)c2n1 | 7.24 |  |
| Clc1ccc(Nc2nnc(Cc3ccncc3)c3ccccc23)cc1 | 38.1 |  |
